{"source": "ChEMBL document CHEMBL4014344", "about": "“Discovery of the Soluble Guanylate Cyclase Stimulator Vericiguat (BAY 1021189) for the Treatment of Chronic Heart Failure” (J Med Chem, 2017)", "key": {"[1]": {"experiment": "Oral bioavailability in Wistar rat administered via oral gavage after 24 hrs by LC-MS analysis", "assay_type": "ADME, organism-based", "details": "in vivo", "outline": "(§1)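 Male Wistar rats and female beagle dogs. iv in plasma/DMSO (rat) or H2O/PEG 400/EtOH (dog). Oral gavage in H2O/PEG 400/EtOH for both. Rats jugular-catheterised ≥1 d before dosing. Usually >10 blood samples, at least two after 24 h. Plasma quantified by LC-MS with internal standard. CL, t1/2, Vss and F calculated from plasma curves. Blood clearance via blood/plasma ratio (20 min blood incubation).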"}, "[2]": {"experiment": "Inhibition of phenylephrine-induced contractions in dog femoral vein after 15 to 20 mins post phenylephrine-induced contraction", "assay_type": "functional, tissue-based, Canis lupus familiaris"}, "Cytochrome P450 2C9": {"molecular_target": "Cytochrome P450 2C9 (Homo sapiens, UniProt P11712)", "sequence (P11712 whole entry)": "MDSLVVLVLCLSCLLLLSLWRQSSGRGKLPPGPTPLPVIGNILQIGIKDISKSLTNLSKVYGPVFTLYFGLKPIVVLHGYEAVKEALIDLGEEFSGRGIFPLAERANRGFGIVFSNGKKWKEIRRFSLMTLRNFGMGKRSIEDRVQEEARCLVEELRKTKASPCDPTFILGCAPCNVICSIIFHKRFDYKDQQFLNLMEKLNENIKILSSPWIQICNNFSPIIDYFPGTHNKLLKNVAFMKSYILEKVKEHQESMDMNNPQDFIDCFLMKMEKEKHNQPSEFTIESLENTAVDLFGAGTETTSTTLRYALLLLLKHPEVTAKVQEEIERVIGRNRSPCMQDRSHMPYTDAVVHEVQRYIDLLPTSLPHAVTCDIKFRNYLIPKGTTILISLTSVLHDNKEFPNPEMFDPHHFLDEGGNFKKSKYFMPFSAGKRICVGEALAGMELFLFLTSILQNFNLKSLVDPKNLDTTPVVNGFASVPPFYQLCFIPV", "experiment": "Inhibition of human liver microsomes CYP2C9 using diclofenac as substrate", "assay_type": "ADME"}, "[3]": {"experiment": "Volume of distribution at steady state in iv dosed Beagle dog after 24 hrs by LC-MS analysis", "assay_type": "ADME, organism-based, Canis lupus familiaris", "details": "in vivo, read-out: Vdss", "outline": "as §1"}, "Cytochrome P450 2D6": {"molecular_target": "Cytochrome P450 2D6 (Homo sapiens, UniProt P10635)", "sequence (P10635 whole entry)": "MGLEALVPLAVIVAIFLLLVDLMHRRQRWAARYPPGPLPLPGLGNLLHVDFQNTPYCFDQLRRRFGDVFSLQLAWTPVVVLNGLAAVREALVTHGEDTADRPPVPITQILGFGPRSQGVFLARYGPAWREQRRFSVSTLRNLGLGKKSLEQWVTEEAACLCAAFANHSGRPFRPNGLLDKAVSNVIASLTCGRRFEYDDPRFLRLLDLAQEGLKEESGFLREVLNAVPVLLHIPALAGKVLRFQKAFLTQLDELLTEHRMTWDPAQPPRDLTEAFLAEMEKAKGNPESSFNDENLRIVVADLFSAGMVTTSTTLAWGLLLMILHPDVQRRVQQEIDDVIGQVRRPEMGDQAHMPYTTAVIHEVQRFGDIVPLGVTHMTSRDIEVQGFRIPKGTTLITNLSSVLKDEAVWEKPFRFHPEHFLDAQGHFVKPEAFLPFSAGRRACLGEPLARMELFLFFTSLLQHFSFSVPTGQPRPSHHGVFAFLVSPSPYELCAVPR", "experiment": "Inhibition of human liver microsomes CYP2D6 using dextromethorphan as substrate", "assay_type": "ADME"}, "[4]": {"experiment": "Oral bioavailability in Beagle dog administered via oral gavage after 24 hrs by LC-MS analysis", "assay_type": "ADME, organism-based, Canis lupus familiaris", "details": "in vivo", "outline": "as §1"}, "[5]": {"molecular_target": "T1, Guanylate cyclase soluble subunit alpha-1 (Rattus norvegicus) (UniProt P19686)", "T1 sequence (whole entry)": "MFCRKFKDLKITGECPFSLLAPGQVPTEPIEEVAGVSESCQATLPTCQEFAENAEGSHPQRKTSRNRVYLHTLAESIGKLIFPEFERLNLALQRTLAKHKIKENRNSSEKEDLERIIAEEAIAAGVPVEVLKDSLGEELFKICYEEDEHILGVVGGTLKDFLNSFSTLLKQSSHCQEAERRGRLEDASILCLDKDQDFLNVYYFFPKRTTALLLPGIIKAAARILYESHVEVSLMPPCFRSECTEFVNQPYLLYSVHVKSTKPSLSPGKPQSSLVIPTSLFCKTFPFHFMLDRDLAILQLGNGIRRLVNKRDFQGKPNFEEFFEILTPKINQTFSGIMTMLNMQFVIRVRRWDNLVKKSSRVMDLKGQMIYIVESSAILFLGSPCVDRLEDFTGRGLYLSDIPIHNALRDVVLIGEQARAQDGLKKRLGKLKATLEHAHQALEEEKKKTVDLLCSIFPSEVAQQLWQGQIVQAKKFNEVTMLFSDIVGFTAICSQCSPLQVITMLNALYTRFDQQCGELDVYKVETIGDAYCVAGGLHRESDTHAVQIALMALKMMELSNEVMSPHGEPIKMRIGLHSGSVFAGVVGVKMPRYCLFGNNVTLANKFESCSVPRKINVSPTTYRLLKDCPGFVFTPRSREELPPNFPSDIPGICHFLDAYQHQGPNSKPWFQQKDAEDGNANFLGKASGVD", "experiment": "Stimulation of rat recombinant sGCalpha1 subunit expressed in CHO cells using alpha-[32P]GTP as substrate assessed as >=3 fold increase in [32P]cGMP formation after 10 mins by radioimmunoassay", "assay_type": "cell-based"}, "Rattus norvegicus [6]": {"test_system": "Rattus norvegicus", "experiment": "Antihypertensive activity in L-NAME-treated renin transgenic rat co-expressing RenTG(mRRen2)27 assessed as reduction in osteopontin expression at 3 to 10 mg/kg administered qd via oral gavage up to 21 days", "assay_type": "functional, organism-based", "outline": "(§2)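 Male RenTG(mRRen2)27 rats, 8 weeks old, given L-NAME in drinking water (50 mg/L) throughout. Randomised to placebo (2 mL/kg qd, n = 20) or 3 and 10 mg/kg/day po by gavage qd (n = 15 per group). Tail-cuff blood pressure on day 0, 7, 14 and 21. Plasma taken at day 22 end. Unpaired t test, mean ± SEM.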"}, "[7]": {"experiment": "Clearance in iv dosed Wistar rat blood after 24 hrs by LC-MS analysis", "assay_type": "ADME, organism-based", "details": "whole blood", "outline": "as §1"}, "[8]": {"experiment": "Clearance in rat hepatocytes at 1 uM up to 90 mins by LC-MS/MS analysis", "assay_type": "ADME, cell-based, Hepatocyte", "outline": "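Rat hepatocytes at 1 × 10^6 viable cells/mL (trypan blue-corrected) in Williams' medium E, 1 μM substrate, MeCN ≤1%, 37 °C, pH 7.4. Sampled at 2−90 min, quenched with MeCN, analysed by LC-MS/MS.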"}, "[9]": {"experiment": "Volume of distribution at steady state in iv dosed Wistar rat after 24 hrs by LC-MS analysis", "assay_type": "ADME, organism-based", "details": "in vivo, read-out: Vdss", "outline": "as §1"}, "Cytochrome P450 2A6": {"molecular_target": "T2, Cytochrome P450 2A6 (Homo sapiens, UniProt P11509)", "T2 sequence (P11509 whole entry)": "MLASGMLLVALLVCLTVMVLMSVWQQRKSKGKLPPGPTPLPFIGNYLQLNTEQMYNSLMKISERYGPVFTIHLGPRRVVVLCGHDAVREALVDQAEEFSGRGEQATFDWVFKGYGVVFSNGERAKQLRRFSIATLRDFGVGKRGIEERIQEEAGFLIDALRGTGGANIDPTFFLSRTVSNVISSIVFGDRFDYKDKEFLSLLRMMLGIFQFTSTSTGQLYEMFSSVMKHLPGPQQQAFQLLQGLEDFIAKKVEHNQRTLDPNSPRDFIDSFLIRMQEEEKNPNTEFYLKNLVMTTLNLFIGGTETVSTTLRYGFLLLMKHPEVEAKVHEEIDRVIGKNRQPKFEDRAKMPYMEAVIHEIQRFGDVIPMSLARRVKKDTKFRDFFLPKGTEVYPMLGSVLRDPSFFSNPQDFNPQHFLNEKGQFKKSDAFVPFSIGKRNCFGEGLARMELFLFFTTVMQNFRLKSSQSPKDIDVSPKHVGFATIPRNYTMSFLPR", "experiment": "Inhibition of human liver microsomes CYP2A6 using coumarin as substrate", "assay_type": "ADME"}, "Cytochrome P450 3A4": {"molecular_target": "Cytochrome P450 3A4 (Homo sapiens, UniProt P08684)", "sequence (P08684 whole entry)": "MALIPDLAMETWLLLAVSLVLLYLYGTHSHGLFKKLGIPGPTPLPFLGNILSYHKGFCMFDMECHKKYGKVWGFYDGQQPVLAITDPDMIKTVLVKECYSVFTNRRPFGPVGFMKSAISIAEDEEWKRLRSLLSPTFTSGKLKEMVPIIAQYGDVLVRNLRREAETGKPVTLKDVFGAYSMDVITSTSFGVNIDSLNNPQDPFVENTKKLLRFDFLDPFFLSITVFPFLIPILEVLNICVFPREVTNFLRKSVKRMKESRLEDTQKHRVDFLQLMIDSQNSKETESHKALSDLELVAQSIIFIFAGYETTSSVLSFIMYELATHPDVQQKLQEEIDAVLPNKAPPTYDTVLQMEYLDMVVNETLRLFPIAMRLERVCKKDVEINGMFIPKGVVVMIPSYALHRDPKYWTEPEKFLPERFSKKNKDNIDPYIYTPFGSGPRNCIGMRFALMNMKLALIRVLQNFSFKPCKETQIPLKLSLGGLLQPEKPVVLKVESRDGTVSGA", "experiment": "Inhibition of human liver microsomes CYP3A4 using midazolam as substrate", "assay_type": "ADME"}, "Heart": {"test_system": "Heart", "experiment": "Cardiotoxicity in Wistar rat assessed as effect on left ventricular diastolic pressure administered for 20 mins", "assay_type": "toxicity, tissue-based", "outline": "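Male Wistar rats (200−250 g) anesthetized with Narcoren 100 mg/kg ip. Excised heart Langendorff-perfused at constant flow 10 mL/min with Krebs−Henseleit buffer gassed with 95% O2/5% CO2. Values expressed as relative change from baseline before compound application.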"}, "[10]": {"experiment": "Stimulation of rat sGC expressed in CHO cells using GTP as substrate assessed as increase in cGMP formation treated for 6 mins in presence of 100 nM SNAP by luminescence assay", "assay_type": "cell-based", "outline": "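CHO reporter cells overexpressing sGC, cultured 1 or 2 d, then loaded 3 h with coelenterazine in calcium-free Tyrode. Compound serial dilutions applied 6 min. Calcium added (final 3 mM) and luminescence read for 40 s by CCD camera. SNAP co-applied at 30 or 100 nM where stated. ODQ condition: 10 μM ODQ pretreatment for 3 h.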"}, "[11]": {"experiment": "Drug metabolism in human hepatocytes assessed as CYP-mediated methyl 4,6-diamino-2-(5-fluoro-1H-pyrazolo[3,4-b]pyridin-3-yl)pyrimidin-5-ylcarbamate metabolite formation", "assay_type": "ADME, cell-based"}, "Rattus norvegicus [12]": {"test_system": "Rattus norvegicus", "experiment": "Antihypertensive activity in L-NAME-treated renin transgenic rat co-expressing RenTG(mRRen2)27 assessed as reduction in proteinuria administered qd via oral gavage up to 21 days", "assay_type": "functional", "outline": "as §2"}, "Cytochrome P450 2C19": {"molecular_target": "Cytochrome P450 2C19 (Homo sapiens, UniProt P33261)", "sequence (P33261 whole entry)": "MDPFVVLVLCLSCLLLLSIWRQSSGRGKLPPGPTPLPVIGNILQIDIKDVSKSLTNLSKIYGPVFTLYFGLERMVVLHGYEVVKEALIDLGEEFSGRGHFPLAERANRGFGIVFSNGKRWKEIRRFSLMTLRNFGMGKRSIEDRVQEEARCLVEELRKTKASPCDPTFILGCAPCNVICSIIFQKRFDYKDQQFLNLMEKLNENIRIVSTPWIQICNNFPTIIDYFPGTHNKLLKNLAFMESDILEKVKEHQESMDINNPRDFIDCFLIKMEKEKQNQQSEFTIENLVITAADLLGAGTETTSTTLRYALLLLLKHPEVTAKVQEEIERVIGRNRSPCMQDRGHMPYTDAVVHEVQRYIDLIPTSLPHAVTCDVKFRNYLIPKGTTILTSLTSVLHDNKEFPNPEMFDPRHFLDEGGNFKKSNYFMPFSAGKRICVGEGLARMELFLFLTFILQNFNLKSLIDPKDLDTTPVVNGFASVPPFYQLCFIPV", "experiment": "Inhibition of human liver microsomes CYP2C19 using S-mephenytoin as substrate", "assay_type": "ADME"}}, "note": "Calls of active or inactive are those of the source. No cut-off for these calls is given here.", "data": [{"smiles": "COC(=O)Nc1c(N)nc(-c2nn(Cc3ccccc3F)c3ncc(F)cc23)nc1N", "note": "[VERICIGUAT]", "values": [{"measurement": "bioavailability", "setting": "[1]", "value": 65, "unit": "%"}, {"measurement": "IC50", "setting": "[2]", "value": 3.07, "unit": "µM"}, {"measurement": "IC50", "setting": "Cytochrome P450 2C9", "value": "> 50", "unit": "µM"}, {"measurement": "Vd", "setting": "[3]", "value": 1.4, "unit": "L/kg"}, {"measurement": "IC50", "setting": "Cytochrome P450 2D6", "value": "> 50", "unit": "µM"}, {"measurement": "bioavailability", "setting": "[4]", "value": 75, "unit": "%"}, {"measurement": "MEC", "setting": "[5]", "value": 0.3, "unit": "µM"}, {"measurement": "Activity", "setting": "Rattus norvegicus [6]", "value": "Active"}, {"measurement": "clearance", "setting": "[7]", "value": 5, "unit": "mL/min/kg"}, {"measurement": "CLhep predicted at 1 µM", "setting": "[8]", "value": 1.67, "unit": "mL/min/kg"}, {"measurement": "Vd", "setting": "[9]", "value": 1, "unit": "L/kg"}, {"measurement": "IC50", "setting": "Cytochrome P450 2A6", "value": "> 50", "unit": "µM"}, {"measurement": "IC50", "setting": "Cytochrome P450 3A4", "value": "> 50", "unit": "µM"}, {"measurement": "Activity", "setting": "Heart", "value": "Non-Toxic"}, {"measurement": "EC50", "setting": "[10]", "value": 0.0106, "unit": "µM"}, {"measurement": "Drug metabolism", "setting": "[11]", "value": "Metabolite_Detected"}, {"measurement": "Activity", "setting": "Rattus norvegicus [12]", "value": "Dose-dependent effect"}, {"measurement": "IC50", "setting": "Cytochrome P450 2C19", "value": "> 50", "unit": "µM"}]}]}
